Source: ChEMBL document CHEMBL4814044, “Design and synthesis, biological evaluation of bis-(1,2,3- and 1,2,4)-triazole derivatives as potential antimicrobial and antifungal agents” (2021)
Active and inactive are the calls of the source. The calls are words filed in the database; no cut-off is given here.

Legend:
Assay type in all cases: functional
Saccharomyces cerevisiae [1] = assay: Antifungal activity against Saccharomyces cerevisiae MTCC 1344 assessed as zone of inhibition at 16.8 uM incubated for 2 days by cross streak plate method; conditions: MTCC 1344, 48 h, time 2 day, read-out: IZ
Outline: (§1)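 Fungal strain (A. niger MTCC 404 or S. cerevisiae MTCC 1344) was incubated with the compound for 2 days at 37 °C. Growth inhibition was then assessed by the cross streak plate method.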

Aspergillus niger [2] = assay: Antifungal activity against Aspergillus niger MTCC 404 assessed as zone of inhibition at 33.7 uM incubated for 2 days by cross streak plate method; conditions: MTCC 404, 48 h, time 2 day, read-out: IZ; outline: as §1
Escherichia coli = assay: Antibacterial activity against Escherichia coli MTCC 443 assessed as bacterial growth inhibition by microdilution method
Outline: (§2)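 Broth microdilution against Gram-positive and Gram-negative strains. The endpoint is the minimal inhibitory concentration, in µg/ml.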

Aspergillus niger [3] = assay: Antifungal activity against Aspergillus niger MTCC 404 assessed as zone of inhibition at 25.2 uM incubated for 2 days by cross streak plate method; conditions: MTCC 404, 48 h, time 2 day, read-out: IZ; outline: as §1
Saccharomyces cerevisiae [4] = assay: Antifungal activity against Saccharomyces cerevisiae MTCC 1344 assessed as zone of inhibition at 33.7 uM incubated for 2 days by cross streak plate method; conditions: MTCC 1344, 48 h, time 2 day, read-out: IZ
Outline: (§3)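 S. cerevisiae MTCC 1344 cultures were incubated for 2 days at 37 °C and then tested by the cross streak plate method.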

Saccharomyces cerevisiae [5] = assay: Antifungal activity against Saccharomyces cerevisiae MTCC 1344 assessed as zone of inhibition at 25.2 uM incubated for 2 days by cross streak plate method; conditions: MTCC 1344, 48 h, time 2 day, read-out: IZ; outline: as §1
[6] = Antioxidant activity assessed as DPPH radical scavenging activity
Pseudomonas aeruginosa = assay: Antibacterial activity against Pseudomonas aeruginosa MTCC 424 assessed as bacterial growth inhibition by microdilution method; outline: as §2
Aspergillus niger [7] = assay: Antifungal activity against Aspergillus niger MTCC 404 assessed as zone of inhibition at 16.8 uM incubated for 2 days by cross streak plate method; conditions: MTCC 404, 48 h, time 2 day, read-out: IZ; outline: as §1
Staphylococcus aureus = assay: Antibacterial activity against Staphylococcus aureus MTCC 96 assessed as bacterial growth inhibition by microdilution method; outline: as §2
Bacillus subtilis = assay: Antibacterial activity against Bacillus subtilis MTCC 441 assessed as bacterial growth inhibition by microdilution method; outline: as §2
Saccharomyces cerevisiae [8] = assay: Antifungal activity against Saccharomyces cerevisiae MTCC 1344 assessed as zone of inhibition at 24 uM incubated for 2 days by cross streak plate method; conditions: MTCC 1344, 48 h, time 2 day, read-out: IZ; outline: as §1
Aspergillus niger [9] = assay: Antifungal activity against Aspergillus niger MTCC 404 assessed as zone of inhibition at 16 uM incubated for 2 days by cross streak plate method; conditions: MTCC 404, 48 h, time 2 day, read-out: IZ; outline: as §1
Saccharomyces cerevisiae [10] = assay: Antifungal activity against Saccharomyces cerevisiae MTCC 1344 assessed as zone of inhibition at 32.1 uM incubated for 2 days by cross streak plate method; conditions: MTCC 1344, 48 h, time 2 day, read-out: IZ; outline: as §3
Aspergillus niger [11] = assay: Antifungal activity against Aspergillus niger MTCC 404 assessed as zone of inhibition at 24 uM incubated for 2 days by cross streak plate method; conditions: MTCC 404, 48 h, time 2 day, read-out: IZ; outline: as §1
Saccharomyces cerevisiae [12] = assay: Antifungal activity against Saccharomyces cerevisiae MTCC 1344 assessed as zone of inhibition at 16 uM incubated for 2 days by cross streak plate method; conditions: MTCC 1344, 48 h, time 2 day, read-out: IZ; outline: as §1
Aspergillus niger [13] = assay: Antifungal activity against Aspergillus niger MTCC 404 assessed as zone of inhibition at 32.1 uM incubated for 2 days by cross streak plate method; conditions: MTCC 404, 48 h, time 2 day, read-out: IZ; outline: as §1
Saccharomyces cerevisiae [14] = assay: Antifungal activity against Saccharomyces cerevisiae MTCC 1344 assessed as zone of inhibition at 15.9 uM incubated for 2 days by cross streak plate method; conditions: MTCC 1344, 48 h, time 2 day, read-out: IZ; outline: as §1
Saccharomyces cerevisiae [15] = assay: Antifungal activity against Saccharomyces cerevisiae MTCC 1344 assessed as zone of inhibition at 23.9 uM incubated for 2 days by cross streak plate method; conditions: MTCC 1344, 48 h, time 2 day, read-out: IZ; outline: as §1
Aspergillus niger [16] = assay: Antifungal activity against Aspergillus niger MTCC 404 assessed as zone of inhibition at 31.8 uM incubated for 2 days by cross streak plate method; conditions: MTCC 404, 48 h, time 2 day, read-out: IZ; outline: as §1
Aspergillus niger [17] = assay: Antifungal activity against Aspergillus niger MTCC 404 assessed as zone of inhibition at 15.9 uM incubated for 2 days by cross streak plate method; conditions: MTCC 404, 48 h, time 2 day, read-out: IZ; outline: as §1
Saccharomyces cerevisiae [18] = assay: Antifungal activity against Saccharomyces cerevisiae MTCC 1344 assessed as zone of inhibition at 31.8 uM incubated for 2 days by cross streak plate method; conditions: MTCC 1344, 48 h, time 2 day, read-out: IZ; outline: as §1
Aspergillus niger [19] = assay: Antifungal activity against Aspergillus niger MTCC 404 assessed as zone of inhibition at 23.9 uM incubated for 2 days by cross streak plate method; conditions: MTCC 404, 48 h, time 2 day, read-out: IZ; outline: as §1
Saccharomyces cerevisiae [20] = assay: Antifungal activity against Saccharomyces cerevisiae MTCC 1344 assessed as zone of inhibition at 18.3 uM incubated for 2 days by cross streak plate method; conditions: MTCC 1344, 48 h, time 2 day, read-out: IZ; outline: as §1
Aspergillus niger [21] = assay: Antifungal activity against Aspergillus niger MTCC 404 assessed as zone of inhibition at 36.6 uM incubated for 2 days by cross streak plate method; conditions: MTCC 404, 48 h, time 2 day, read-out: IZ; outline: as §1
Aspergillus niger [22] = assay: Antifungal activity against Aspergillus niger MTCC 404 assessed as zone of inhibition at 27.5 uM incubated for 2 days by cross streak plate method; conditions: MTCC 404, 48 h, time 2 day, read-out: IZ; outline: as §1
Saccharomyces cerevisiae [23] = assay: Antifungal activity against Saccharomyces cerevisiae MTCC 1344 assessed as zone of inhibition at 27.5 uM incubated for 2 days by cross streak plate method; conditions: MTCC 1344, 48 h, time 2 day, read-out: IZ; outline: as §1
Aspergillus niger [24] = assay: Antifungal activity against Aspergillus niger MTCC 404 assessed as zone of inhibition at 18.3 uM incubated for 2 days by cross streak plate method; conditions: MTCC 404, 48 h, time 2 day, read-out: IZ; outline: as §1
Saccharomyces cerevisiae [25] = assay: Antifungal activity against Saccharomyces cerevisiae MTCC 1344 assessed as zone of inhibition at 36.6 uM incubated for 2 days by cross streak plate method; conditions: MTCC 1344, 48 h, time 2 day, read-out: IZ; outline: as §3

SMILES	MIC (Escherichia coli) [µg/mL]	MIC (Pseudomonas aeruginosa) [µg/mL]	MIC (Staphylococcus aureus) [µg/mL]	MIC (Bacillus subtilis) [µg/mL]	zone of inhibition at 16.8 µM (Saccharomyces cerevisiae [1]) [mm]	zone of inhibition at 33.7 µM (Aspergillus niger [2]) [mm]	zone of inhibition at 25.2 µM (Aspergillus niger [3]) [mm]	zone of inhibition at 33.7 µM (Saccharomyces cerevisiae [4]) [mm]	zone of inhibition at 25.2 µM (Saccharomyces cerevisiae [5]) [mm]	Activity [6]	zone of inhibition at 16.8 µM (Aspergillus niger [7]) [mm]	also measured
O=C(CSc1nnc(-c2ccccc2OCc2cn(-c3ccccc3)nn2)n1Cc1ccccc1)c1ccccc1	10	7.5	7.9	5	2	3	3	3	3	inactive	2	–
O=C(CSc1nnc(-c2ccccc2OCc2cn(-c3ccc(Cl)cc3)nn2)n1Cc1ccccc1)c1ccc(Cl)cc1	8.5	8.2	8	4	–	–	–	–	–	inactive	–	zone of inhibition at 15.9 µM (Saccharomyces cerevisiae [14]): 2 mm; zone of inhibition at 23.9 µM (Saccharomyces cerevisiae [15]): 2 mm; zone of inhibition at 31.8 µM (Aspergillus niger [16]): 3 mm; zone of inhibition at 15.9 µM (Aspergillus niger [17]): 2 mm; zone of inhibition at 31.8 µM (Saccharomyces cerevisiae [18]): 3 mm; zone of inhibition at 23.9 µM (Aspergillus niger [19]): 2 mm
O=C(CSc1nnc(-c2ccccc2OCc2cn(-c3ccccc3)nn2)n1-c1ccccc1)c1ccccc1	9.8	9.1	9.8	4.9	–	–	–	–	–	inactive	–	zone of inhibition at 18.3 µM (Saccharomyces cerevisiae [20]): 1.5 mm; zone of inhibition at 36.6 µM (Aspergillus niger [21]): 3 mm; zone of inhibition at 27.5 µM (Aspergillus niger [22]): 3 mm; zone of inhibition at 27.5 µM (Saccharomyces cerevisiae [23]): 2 mm; zone of inhibition at 18.3 µM (Aspergillus niger [24]): 2.1 mm; zone of inhibition at 36.6 µM (Saccharomyces cerevisiae [25]): 3 mm
CC1(C)S[C@@H]2[C@H](NC(=O)[C@H](N)c3ccccc3)C(=O)N2[C@H]1C(=O)O [AMPICILLIN]	3.9	10	10	10	–	–	–	–	–	–	–	–

Further compounds by falling MIC (Escherichia coli), results first:

MIC (Escherichia coli) [µg/mL]	MIC (Pseudomonas aeruginosa) [µg/mL]	MIC (Staphylococcus aureus) [µg/mL]	MIC (Bacillus subtilis) [µg/mL]	SMILES	zone of inhibition at 16.8 µM (Saccharomyces cerevisiae [1]) [mm]	zone of inhibition at 33.7 µM (Aspergillus niger [2]) [mm]	zone of inhibition at 25.2 µM (Aspergillus niger [3]) [mm]	zone of inhibition at 33.7 µM (Saccharomyces cerevisiae [4]) [mm]	zone of inhibition at 25.2 µM (Saccharomyces cerevisiae [5]) [mm]	Activity [6]	zone of inhibition at 16.8 µM (Aspergillus niger [7]) [mm]	also measured
10	7.5	7.9	4.1	O=C(CSc1nnc(-c2ccccc2OCc2cn(-c3ccccc3)nn2)n1-c1ccccc1)c1ccc(Br)cc1	–	–	–	–	–	inactive	–	zone of inhibition at 24 µM (Saccharomyces cerevisiae [8]): 2 mm; zone of inhibition at 16 µM (Aspergillus niger [9]): 1.5 mm; zone of inhibition at 32.1 µM (Saccharomyces cerevisiae [10]): 3 mm; zone of inhibition at 24 µM (Aspergillus niger [11]): 2 mm; zone of inhibition at 16 µM (Saccharomyces cerevisiae [12]): 2 mm; zone of inhibition at 32.1 µM (Aspergillus niger [13]): 3 mm
9.1	8.8	9.5	5	O=C(CSc1nnc(-c2ccccc2OCc2cn(-c3ccccc3)nn2)n1Cc1ccccc1)c1ccc(Cl)cc1	2	3	3	3	3	inactive	1.5	–
